From the RNAGym collection of RNA variant scans (doi:10.1038/s41586-018-0170-7)

B1: tRNA (parent)
chain: GUUCCGUUGGCGUAAUGGUAACGCGUCUCCCUCCUAAGGAGAAGACUGCGGGUUCGAGUCCCGUACGGAACG

Variants of: B1
Assay: yeast fitness, log relative to wild type (ln ratio); higher = fitter; tRNA-Arg(CCU), competitive growth, 37 C, 1 M NaCl
Method in brief: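 BY4742 cells without the chromosomal tRNA-Arg(CCU) gene carried a combinatorial variant library on a HIS3 centromeric plasmid, from two independent transformations. After 4 generations in SC-HIS at 30 °C, pools spent ~6.5 generations (~26.5 h) in SC-HIS 1M NaCl at 37 °C, giving three outputs per input, and 125 bp paired-end Illumina reads counted the variants. Fitness is the natural log of each genotype's generations over the wild type's, with generations taken as OD-scaled log2 output/input frequency weighted by inverse variance across replicates.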
For G1A U2G G6U A43C C46U C66U A70U C71U, the “yeast fitness (ln)” value was -0.399.
With G1A U2G G6U C27U C66A A70G C71U the “yeast fitness (ln)” value was -0.287.
With U2C G6U A43C C71U the “yeast fitness (ln)” value was -0.117.
With U2G G6U A69G A70G the “yeast fitness (ln)” value was -0.171.
For U2G C27U A43C A69G C71U, the “yeast fitness (ln)” value was -0.318.
With G1A U2C G6U C27U C46U A69G A70U C71U the “yeast fitness (ln)” value was -0.392.
In the case of U2G G6U C46U A69G A70G C71U, the “yeast fitness (ln)” value is reported as -0.217.
In the case of G6A A43C C46U A70U C71U, the “yeast fitness (ln)” value is reported as -0.151.
In the case of G1A U2G G6U C66A A69G A70U, the “yeast fitness (ln)” value is reported as -0.293.
For G1A G6U A43C C66U A69G C71U, the “yeast fitness (ln)” value was -0.587.
In the case of U2C C27U A43C C46U C66A C71U, the “yeast fitness (ln)” value is reported as -0.132.
In the case of U2C C27U A43C C46U C66A A69G A70U C71U, the “yeast fitness (ln)” value is reported as -0.472.
In the case of U2C C27U A43C C66U A69G A70U C71U, the “yeast fitness (ln)” value is reported as -0.476.
In the case of G1A G6A A43C C46U C66U A69G A70U C71U, the “yeast fitness (ln)” value is reported as -0.4.
In the case of U2C C27U A43C C66U C71U, the “yeast fitness (ln)” value is reported as -0.311.
In the case of U2G C27U A43C C46U C66U C71U, the “yeast fitness (ln)” value is reported as -0.292.
In the case of G6U C27U A43C C46U C66A A69G A70U C71U, the “yeast fitness (ln)” value is reported as -0.611.
For G6U C27U A69G, the “yeast fitness (ln)” value was -0.222.
In the case of U2C G6A C27U C66U C71U, the “yeast fitness (ln)” value is reported as -0.161.
With U2G G6A C46U C66A A70G C71U the “yeast fitness (ln)” value was -0.148.
In the case of G1A G6A C27U A43C C46U A69G A70U C71U, the “yeast fitness (ln)” value is reported as -0.399.
In the case of G1A U2C C27U C46U A69G A70G, the “yeast fitness (ln)” value is reported as -0.122.
With G1A U2C C27U C46U A69G A70U the “yeast fitness (ln)” value was -0.0465.
In the case of G1A G6A C66U A69G A70U, the “yeast fitness (ln)” value is reported as -0.102.
With G1A U2C G6U C27U A43C C46U C66A A69G A70G C71U the “yeast fitness (ln)” value was -0.0612.
For G1A C27U A43C C66U A70U C71U, the “yeast fitness (ln)” value was -0.51.
In the case of G1A U2G G6U C46U A70G, the “yeast fitness (ln)” value is reported as -0.282.
With U2G G6A C66A A70G C71U the “yeast fitness (ln)” value was -0.17.
With G1A U2G G6A C27U C71U the “yeast fitness (ln)” value was -0.263.
In the case of G1A U2C G6A A43C C46U, the “yeast fitness (ln)” value is reported as 0.0217.
In the case of G1A U2G G6U C27U C46U C66U A69G A70G, the “yeast fitness (ln)” value is reported as -0.308.
In the case of U2G G6A C27U C66U A69G C71U, the “yeast fitness (ln)” value is reported as -0.409.
For U2G C27U C46U C66A A69G C71U, the “yeast fitness (ln)” value was -0.301.
With G1A G6U C27U C46U C66U A70U C71U the “yeast fitness (ln)” value was -0.438.
For G1A G6A A43C C46U C66U A70U C71U, the “yeast fitness (ln)” value was -0.331.
In the case of G6U A43C C66U A70G, the “yeast fitness (ln)” value is reported as -0.273.
In the case of U2G G6U C27U A43C C46U A70G, the “yeast fitness (ln)” value is reported as -0.208.
With C27U C46U C66A A69G A70U the “yeast fitness (ln)” value was -0.104.
With U2C A70G C71U the “yeast fitness (ln)” value was -0.013.
With G1A U2G G6U C46U A69G A70U C71U the “yeast fitness (ln)” value was -0.279.
In the case of G1A U2G G6U C27U C46U C66U A70U, the “yeast fitness (ln)” value is reported as -0.236.
For G1A U2G A43C C66A A70G C71U, the “yeast fitness (ln)” value was -0.333.
With G1A G6A A43C C46U A70G the “yeast fitness (ln)” value was -0.188.
In the case of G1A G6A A70G C71U, the “yeast fitness (ln)” value is reported as -0.115.
With G1A U2C G6U C27U the “yeast fitness (ln)” value was -0.0816.
With U2G C46U A69G A70G C71U the “yeast fitness (ln)” value was -0.184.
In the case of U2G A43C A69G A70G, the “yeast fitness (ln)” value is reported as -0.0982.
With G1A U2C G6U A43C C46U A70G C71U the “yeast fitness (ln)” value was -0.359.
For G1A U2G G6A C27U A43C C46U C66U C71U, the “yeast fitness (ln)” value was -0.29.
With U2G C66A A70G C71U the “yeast fitness (ln)” value was -0.168.
In the case of G6U A43C C46U C66U A70U, the “yeast fitness (ln)” value is reported as -0.234.
In the case of G6U A43C C46U C66U A70U C71U, the “yeast fitness (ln)” value is reported as -0.359.
For G6A C66U A69G A70U, the “yeast fitness (ln)” value was -0.335.
With U2G G6A C27U A43C C66A the “yeast fitness (ln)” value was -0.237.
With G1A U2G G6A C27U C66U A70U C71U the “yeast fitness (ln)” value was -0.164.
With G1A G6A A43C C46U the “yeast fitness (ln)” value was -0.0957.
For U2G G6A A43C C46U C66U A69G A70G, the “yeast fitness (ln)” value was -0.199.
With U2G C46U C66U C71U the “yeast fitness (ln)” value was -0.115.
In the case of G1A U2C G6U C27U A43C A70G C71U, the “yeast fitness (ln)” value is reported as -0.22.
With G1A A69G A70U C71U the “yeast fitness (ln)” value was -0.44.
For G1A G6U C66U A69G A70G, the “yeast fitness (ln)” value was -0.288.
In the case of G1A U2G G6U C27U A43C C46U A69G A70U C71U, the “yeast fitness (ln)” value is reported as -0.41.
In the case of U2C G6U A43C A69G A70G C71U, the “yeast fitness (ln)” value is reported as -0.13.
With U2G A43C C46U the “yeast fitness (ln)” value was -0.0426.
In the case of G6A C27U C66U, the “yeast fitness (ln)” value is reported as -0.0352.
For G1A U2C G6U C27U A43C C46U C66A A69G A70U, the “yeast fitness (ln)” value was -0.378.
For G1A U2G G6A C46U C66A A70U C71U, the “yeast fitness (ln)” value was -0.134.
In the case of G1A G6U A43C C46U A69G A70U C71U, the “yeast fitness (ln)” value is reported as -0.434.
For U2C C27U A43C A70U, the “yeast fitness (ln)” value was -0.152.
For G1A G6U A69G C71U, the “yeast fitness (ln)” value was -0.186.
For U2G G6U A43C C46U C66U, the “yeast fitness (ln)” value was -0.191.
With U2C G6A C27U A43C C46U C66U the “yeast fitness (ln)” value was -0.0567.
In the case of G1A U2G G6A C46U C66A A70U, the “yeast fitness (ln)” value is reported as -0.189.
With U2C G6U C27U C46U A69G A70U the “yeast fitness (ln)” value was -0.196.
With U2G A43C C66A A70U the “yeast fitness (ln)” value was -0.0996.
For G6U C27U C66U C71U, the “yeast fitness (ln)” value was -0.256.
With G1A U2G G6A C66U A70G the “yeast fitness (ln)” value was -0.142.
In the case of G1A G6U A43C C46U C66A A70G, the “yeast fitness (ln)” value is reported as -0.17.
In the case of U2C G6U A43C A69G A70G, the “yeast fitness (ln)” value is reported as -0.143.
For G6A A43C C46U C66U, the “yeast fitness (ln)” value was -0.00855.
In the case of G1A G6U C27U A43C C46U C66A A70G, the “yeast fitness (ln)” value is reported as -0.319.
For G1A U2G G6A C46U C66U A69G A70G, the “yeast fitness (ln)” value was -0.18.
For G1A C27U C66U A70G C71U, the “yeast fitness (ln)” value was -0.225.
